Measured values from ChEMBL document CHEMBL1123953, “Studies on prodrugs. 7. Synthesis and antimicrobial activity of 3-formylquinolone derivatives” (J Med Chem, 1988).
Converted amounts (≈) assume the structure as drawn. “And” between values parts separate entries of the source, which are not always exact repeats. Identical values can stand only once.

What was measured:
[1] = system: Proteus vulgaris; test: In vitro inhibition of growth of Proteus vulgaris(OX-19); type: functional
Method in brief: (§1)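 Agar dilution using serial 2-fold dilutions in Mueller-Hinton agar, with plate concentrations 0.006 to 100 μg/mL. Inoculum approx. 10^6 cfu/mL. Plates incubated at 37 °C for 18 h. MIC taken as the lowest concentration preventing visible bacterial growth.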

[2] = system: Staphylococcus aureus; test: Inhibition of growth of Staphylococcus aureus (FDA207PJC-1) after incubation at 37 degree Centigrade; type: functional; method in brief: as §1
[3] = system: Klebsiella pneumoniae; test: In vitro inhibition of growth of Klebsiella pneumoniae (PC-1602); type: functional; method in brief: as §1
[4] = system: Escherichia coli; test: (§2) Inhibition of growth of Escherichia coli (KC-14) upon oral administration in mice; type: functional
Method in brief: (§3)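 Groups of 10 male ddY mice (20 ± 2 g) were inoculated intraperitoneally with 0.5 mL of E. coli KC-14 at 10 or 100 times the 50% lethal dose. Compounds, suspended in 0.5% sodium (carboxymethyl)cellulose, were given orally 1 h postinfection. Survival was scored after 1 week. ED50 is reported with 95% confidence limits.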

[5] = system: Mus musculus; test: Serum levels in Mice 1 hr after Oral administration of 50 mg/kg; nd= Not detected; type: functional, organism-based; set-up: dose 50 mg/kg
Method in brief: (§4)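 Mice dosed orally at 50 mg/kg, suspended in 0.5% sodium (carboxymethyl)cellulose; prodrugs given at a dose equivalent to 50 mg/kg of parent acid. Mice killed by bleeding at 0.5, 1.0, 2.0 and 4.0 h, and serum obtained by centrifugation. Serum analysed by HPLC, eluting with 5% AcOH/MeOH (70/30). Values given with standard deviation.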

[6] = system: Mus musculus; test: Serum levels in Mice 4 hr after Oral administration of 50 mg/kg; nd= Not detected; type: functional, organism-based; set-up: dose 50 mg/kg; method in brief: as §4
[7] = system: Escherichia coli; test: In vitro Inhibition of growth of Escherichia coli(KC-14); type: functional; method in brief: as §1
[8] = system: Mus musculus; test: Serum levels in Mice 0.5 hr after Oral administration of 50 mg/kg; nd= Not detected; type: functional, organism-based; set-up: dose 50 mg/kg; method in brief: as §4
[9] = system: Serratia marcescens; test: In vitro inhibition of growth of Serratia marcescens (IAM1184); type: functional; method in brief: as §1
[10] = system: Bacillus subtilis; test: In vitro inhibition of growth of Bacillus subtilis (ATCC 6633); type: functional; method in brief: as §1
[11] = system: Pseudomonas aeruginosa; test: In vitro inhibition of growth of Pseudomonas aeruginosa(E-2); type: functional; method in brief: as §1
[12] = system: Mus musculus; test: Serum levels in Mice 2 hr after Oral administration of 50 mg/kg; nd= Not detected; type: functional, organism-based; set-up: dose 50 mg/kg; method in brief: as §4
[13] = system: Mus musculus; test: as §2; type: functional; method in brief: as §3
[14] = Area under the curve in concentration/ time; type: ADME
Method in brief: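 Mice dosed orally at 50 mg/kg (formyl prodrug at a dose equivalent to 50 mg/kg of parent acid), suspended in 0.5% sodium (carboxymethyl)cellulose. Mice killed by bleeding at 0.5, 1.0, 2.0 and 4.0 h. Blood centrifuged and serum drug levels measured by HPLC. AUC from the serum concentration–time curve, in μg/mL per hour.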

[15] = system: Escherichia coli; test: (§5) Inhibition of growth of Escherichia coli (KC-14) upon oral administration in mice(95%CL); type: functional
Method in brief: (§6)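 Male ddY mice (20 ± 2 g, groups of 10) infected intraperitoneally with 0.5 mL of E. coli KC-14 dilution at 10 or 100 times the 50% lethal dose. Compounds suspended in 0.5% sodium (carboxymethyl)cellulose and given orally 1 h postinfection. Survival scored after 1 week. ED50 derived with 95% confidence limits.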

[16] = system: Mus musculus; test: as §5; type: functional; method in brief: as §6
[17] = Proteus vulgaris, read-out: MIC
[18] = Staphylococcus aureus, read-out: MIC
[19] = Klebsiella pneumoniae, read-out: MIC

## CCn1cc(C(=O)O)c(=O)c2cc(F)c(N3CCN(C)CC3)cc21 [PEFLOXACIN]
[1]
  MIC: 0.05 µg/mL (≈ 0.15 µM)
[1]; [17]
  MIC: 0.05 µg/mL (≈ 0.15 µM)
[2]
  MIC: 0.39 µg/mL (≈ 1.17 µM)
[2]; [18]
  MIC: 0.39 µg/mL (≈ 1.17 µM)
[3]
  MIC: 0.05 µg/mL (≈ 0.15 µM)
[3]; [19]
  MIC: 0.05 µg/mL (≈ 0.15 µM)
[4]
  ED50: 1.67 mg/kg
[4]; Escherichia coli, po
  ED50: 1.67 mg/kg

## CCn1cc(C=O)c(=O)c2cc(F)c(N3CCNCC3)cc21
[5]
  Serum level: Not detected
[1]; [17]
  MIC: 6.25 µg/mL (≈ 20.6 µM)
[6]
  Serum level: Not detected
[7]
  MIC: 12.5 µg/mL (≈ 41.2 µM)
[8]
  Serum level: Not detected
[2]; [18]
  MIC: < 100 µg/mL
[9]
  MIC: < 100 µg/mL
[10]
  MIC: 12.5 µg/mL (≈ 41.2 µM)
[11]
  MIC: < 100 µg/mL
[3]; [19]
  MIC: 3.12 µg/mL (≈ 10.3 µM)
[12]
  Serum level: Not detected
[13]
  ED50: 2.53 mg/kg

## CCn1cc(C(=O)O)c(=O)c2cc(F)c(N3CCNCC3)cc21 [NORFLOXACIN]
[1]; [17]
  MIC: 0.05 µg/mL (≈ 0.157 µM)
[7]
  MIC: 0.1 µg/mL (≈ 0.313 µM)
[2]; [18]
  MIC: 0.2 µg/mL (≈ 0.626 µM)
[9]
  MIC: 0.2 µg/mL (≈ 0.626 µM)
[10]
  MIC: 0.2 µg/mL (≈ 0.626 µM)
[11]
  MIC: 0.78 µg/mL (≈ 2.44 µM)
[3]; [19]
  MIC: 0.05 µg/mL (≈ 0.157 µM)
[14]
  AUC: 0.98 µg/mL/h and 1.77 µg/mL/h
[15]
  ED50: 7.68 mg/kg

## O=Cc1cn(C2CC2)c2cc(N3CCNCC3)c(F)cc2c1=O
[1]; [17]
  MIC: 3.13 µg/mL (≈ 9.93 µM)
[7]
  MIC: 3.13 µg/mL (≈ 9.93 µM)
[2]; [18]
  MIC: 25 µg/mL (≈ 79.3 µM)
[9]
  MIC: 12.5 µg/mL (≈ 39.6 µM)
[10]
  MIC: 6.25 µg/mL (≈ 19.8 µM)
[11]
  MIC: 50 µg/mL (≈ 159 µM)
[3]; [19]
  MIC: 12.5 µg/mL (≈ 39.6 µM)
[13]
  ED50: 0.49 mg/kg

## CCn1cc(C=O)c(=O)c2cc(F)c(N3CCN(C)CC3)cc21
[1]
  MIC: 1.56 µg/mL (≈ 4.92 µM)
[7]
  MIC: 6.25 µg/mL (≈ 19.7 µM)
[2]; [18]
  MIC: 12.5 µg/mL (≈ 39.4 µM)
[9]
  MIC: 12.5 µg/mL (≈ 39.4 µM)
[10]
  MIC: 3.13 µg/mL (≈ 9.86 µM)
[11]
  MIC: < 25 µg/mL
[3]; [19]
  MIC: 1.56 µg/mL (≈ 4.92 µM)
[16]
  ED50: 0.84 mg/kg
